Compound activity from PubChem.
Her2 expr inh: Her2 kinase expression inhibition. P04626. 65,000 compounds, 0.69% hits. SKBR-3 HER2 protein level, AlphaScreen, 18-24 h; stronger effect = lower value. HER2 level % of control, % at 10 µM;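 active means HER2 level under 5% of the carrier-only control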;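 further: 100% = DMSO carrier and 0% = 500 nM PU-H71 HSP90 inhibitor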
Target sequence (P04626 whole entry, looked up): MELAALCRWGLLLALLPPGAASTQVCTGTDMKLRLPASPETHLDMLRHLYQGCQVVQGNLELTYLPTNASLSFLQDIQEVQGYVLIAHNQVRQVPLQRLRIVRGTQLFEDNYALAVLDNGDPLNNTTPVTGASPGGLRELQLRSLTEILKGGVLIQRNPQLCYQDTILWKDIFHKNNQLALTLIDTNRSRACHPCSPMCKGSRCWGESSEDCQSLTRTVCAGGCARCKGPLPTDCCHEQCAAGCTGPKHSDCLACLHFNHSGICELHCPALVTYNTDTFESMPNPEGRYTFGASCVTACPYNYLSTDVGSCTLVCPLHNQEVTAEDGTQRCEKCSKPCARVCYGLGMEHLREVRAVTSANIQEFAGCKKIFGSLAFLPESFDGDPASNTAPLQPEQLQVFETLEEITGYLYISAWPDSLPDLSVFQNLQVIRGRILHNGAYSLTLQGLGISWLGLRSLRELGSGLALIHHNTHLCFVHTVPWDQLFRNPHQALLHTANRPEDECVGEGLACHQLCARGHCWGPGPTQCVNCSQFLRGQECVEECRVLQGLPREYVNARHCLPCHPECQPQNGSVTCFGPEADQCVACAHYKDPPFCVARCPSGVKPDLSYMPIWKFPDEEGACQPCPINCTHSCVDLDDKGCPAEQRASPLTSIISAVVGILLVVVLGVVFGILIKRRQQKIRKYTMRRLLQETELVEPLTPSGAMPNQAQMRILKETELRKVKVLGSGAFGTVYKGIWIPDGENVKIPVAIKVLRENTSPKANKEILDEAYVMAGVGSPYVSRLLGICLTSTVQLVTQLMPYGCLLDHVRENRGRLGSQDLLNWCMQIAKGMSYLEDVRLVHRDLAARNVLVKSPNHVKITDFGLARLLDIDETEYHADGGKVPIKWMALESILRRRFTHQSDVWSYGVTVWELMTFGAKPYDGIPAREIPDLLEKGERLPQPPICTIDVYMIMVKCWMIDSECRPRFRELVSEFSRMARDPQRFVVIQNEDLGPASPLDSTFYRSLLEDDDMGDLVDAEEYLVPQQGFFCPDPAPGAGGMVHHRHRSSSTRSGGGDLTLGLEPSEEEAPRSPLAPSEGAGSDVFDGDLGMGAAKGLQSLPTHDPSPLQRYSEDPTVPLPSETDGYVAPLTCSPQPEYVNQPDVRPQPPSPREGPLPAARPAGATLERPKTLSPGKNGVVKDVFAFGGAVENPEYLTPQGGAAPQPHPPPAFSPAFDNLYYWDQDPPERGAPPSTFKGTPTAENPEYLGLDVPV
tolC growth inh: blocks growth of E. coli BW25113 tolC mutant. OD615. growth inhibition, % at 10 µM (by protocol). 65,000 compounds, 2.2% hits;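 active means growth inhibition at or above a cutoff equal to the mean over every tested compound plus 3 SD, cut at about 60% in these data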;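 further: growth measured after 20 h incubation at 37 °C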
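Test system: tolC-deleted E. coli BW25113 | Medium: LB with kanamycin 50 µg/mL | Compound dosing: Single concentration, 10 µM final per compound | Schedule: 37 °C, 20 h exposure | Measured by: OD at 615 nm | Evaluation: Percent growth inhibition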
E coli WT exp: E. coli BW25113 growth inhibition, expanded screen; OD600 absorbance; growth inhibition, % at 100 µM; 98,000 compounds, 0.15% hits; AID 710;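 active means growth inhibition above about 50% at one test dose, limit read from the data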;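 further: growth measured after 20 h incubation at 37 °C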
PostGolgi ctrl: inhibits growth of the yeast control strain. inhibition, % at 10 µM. 98,000 compounds, 5% hits. efflux-deficient yeast background strain, growth absorbance A615, 16 h. AID 738
PostGolgi yeast: growth inhibition of a yeast mutant, post-Golgi transport screen; inhibition, % at 10 µM; 98,000 compounds, 0.9% hits; post-Golgi transport phenotypic cell assay;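 further: yeast cells grown in 1536-well plates; yeast grown about 18 h at 30C before absorbance read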
* = called active by the depositor; / = no result given. Most compounds without a hit are left out; they make up all but 6.6% or so of the library. Unless noted, no stated cut-off is given here; in the data, active means inhibition above about 30%; inactive means the rest.

SMILES | Her2 expr inh | tolC growth inh | E coli WT exp | PostGolgi ctrl | PostGolgi yeast
O=C1c2ccccc2CCCC12N=NCC2c1cccc2ccccc12 (configuration not stated) | / | / | -18.0 | 32.5* | 6.3
Cn1nnnc1SCC(=O)N1CCN(c2cccc(Cl)c2)CC1 | 97.4 | 7.3 | 0.0 | 14.7 | 5.9
CN(Cc1ccccc1)S(=O)(=O)c1cccc2cccnc12 | / | / | 5.0 | 2.2 | 17.1
COC(=O)c1c(C)oc2c1cc(NS(=O)(=O)c1cccs1)c1ccccc12 | / | / | -3.0 | 37.7* | -0.3
CC(C)NC(=O)CN(CCc1ccccc1)S(C)(=O)=O | 76.9 | -23.6 | 3.0 | 21.0 | -0.9
CCCCNC(=O)C(C#N)c1nc2ccccc2nc1N1CCN(c2ccccc2F)CC1 (configuration not stated) | 163.4 | 1.7 | -26.0 | 12.9 | -2.2
O=C(c1ccc(F)cc1)c1ccc(N2CCCC2)cc1 | 100.1 | 5.9 | -1.0 | 42.0* | 6.3
O=C(NCC(c1cccnc1)N1CCN(c2ccccc2F)CC1)c1cccc(Cl)c1 (configuration not stated) | 105.3 | 7.8 | -6.0 | 24.1 | 47.0*
COC(=O)c1ccc(/C(O)=C(\C#N)c2nc3ccccc3s2)cc1 | 79.6 | 64.6* | -6.0 | -0.5 | 7.7
O=C(NCc1ccco1)c1cnn2c1NC(c1ccc(Br)cc1)CC2C(F)(F)F (configuration not stated) | 71.7 | 67.5* | 3.0 | 37.5* | -3.2
CSc1nc(N)nc(SCCS(=O)(=O)c2ccc(Cl)cc2)c1C#N | 50.0 | 47.5 | -24.0 | 57.6* | 1.8
Cc1ccc2c(c1)CCCN2C(=O)c1cc2ccccc2oc1=O | / | / | 0.0 | 18.1 | -1.4
COc1ccc2cc3cc(C(=O)NCCCN4CCOCC4)oc3nc2c1 | 84.5 | -9.2 | -1.0 | 23.6 | 14.7
N#Cc1c(N)c(C#N)c(-c2ccc3c(c2)OCO3)c2c1CCCC2 | 95.2 | 16.4 | -7.0 | 18.7 | 6.0
COc1ccccc1NCCC(=O)OCC(=O)Nc1ccc(Cl)cn1 | 86.9 | 6.8 | 1.0 | 10.7 | -4.5
Cc1cccc(N2CCN(C(=O)C3CCCCC3)CC2)c1C | 82.9 | 24.8 | 3.0 | 34.2* | 12.9
CCn1c(SCC#N)nc2c(c1=O)C1(CCCC1)Cc1ccccc1-2 | 108.3 | 53.2 | 0.0 | 51.6* | 0.3
N#Cc1c(N2CCN(C(=O)c3ccccc3)CC2)nc(-c2ccccc2)c2c1CCCC2 | / | / | -18.0 | 28.5 | 57.0*
Cn1c(=O)cc(OCC(=O)Nc2ccccn2)c2ccccc21 | 104.4 | -2.2 | -6.0 | 9.9 | -1.9
Cc1oc2c(cc(NS(=O)(=O)c3ccc4c5c(cccc35)C(=O)N4)c3ccccc32)c1C(=O)OC(C)C | / | / | -8.0 | 16.6 | -3.3
O=C(Nc1nnc(CCS(=O)(=O)c2ccc(Br)cc2)s1)c1ccc([N+](=O)[O-])cc1 | / | / | -4.0 | -3.0 | -0.6
Cc1c(C)[n+](=O)c(-c2ccco2)c(C)n1[O-] | 118.6 | -15.2 | 0.0 | 30.9* | -0.8
CCC(C)Sc1nc2c(c(=O)[nH]c(=O)n2C)n1CCc1ccccc1 (configuration not stated) | 105.4 | 5.5 | -1.0 | 19.8 | -4.9
CN1CCN(CC(=O)N2c3ccccc3C(C)(c3ccccc3)CC2(C)C)CC1 (configuration not stated) | 98.1 | -5.8 | 6.0 | 35.7* | -3.6
CCOC(=O)c1c(C)oc2c1c(C=NCc1ccccn1)c(O)c1ccccc12 | 34.3 | 15.0 | -10.0 | 9.9 | 1.7
SMILES | Her2 expr inh | tolC growth inh | E coli WT exp | PostGolgi ctrl | PostGolgi yeast
Cc1ccc(C(=O)NNC(=S)NC(=O)c2ccc(Cl)cc2)cc1 | / | / | -6.0 | 10.7 | -4.7
O=C(NCC1CCS(=O)(=O)C1)NCC1CCS(=O)(=O)C1 (configuration not stated) | 159.2 | -3.4 | 7.0 | 6.9 | -1.3
CC1(C)CC(=O)C2=C(C1)OC(=O)C2(NC(=O)c1cccs1)C(F)(F)F (configuration not stated) | -12.1* | -15.6 | -9.0 | 5.1 | 6.5
CCN(CC)c1ccc2c(Cl)cc(=O)oc2c1 | / | / | 11.0 | 30.4* | -5.3
CC(=O)N1CCN(c2ccc(NC(=O)c3ccccc3Br)cc2Cl)CC1 | 118.6 | 9.7 | -10.0 | 9.5 | -6.7
Cc1cc(C(=O)CSc2nnc(N)s2)c(C)n1CCc1ccc(Cl)cc1 | 76.5 | 39.2 | -14.0 | 40.7* | 3.0
CC(C)(C)c1cnnn1-c1ccc(-c2csc(N)n2)cc1 | 128.7 | -5.2 | 5.0 | 45.9* | 21.4
CCOc1ccc(C(=O)OCc2nnc(-c3cccs3)o2)cc1OC | 97.8 | 47.7 | -5.0 | 12.4 | 17.9
O=C(Cc1ccccc1)NCC1CCCO1 (configuration not stated) | / | / | 9.0 | -0.5 | 0.2
Nc1n[nH]c2c1C1(CCCCC1)Cc1ccccc1-2 | 51.0 | 44.1 | 16.0 | 41.7* | 2.0
